According to ChEMBL document CHEMBL3817802, “Discovery of Benzofuran Derivatives that Collaborate with Insulin-Like Growth Factor 1 (IGF-1) to Promote Neuroprotection” (J Med Chem, 2016):

Legend:
[1] = (§1) Neuroprotective activity against serum starvation-induced cell death in Sprague-Dawley rat primary neural cells assessed as neuronal survival rate incubated for 3 days in presence of 100 ng/ml human recombinant IGF-1 by beta3-tubulin-detecting cell-ELISA relative to control; type: functional, cell-based; details: Primary neuron, 72 h
How it was run: (§2)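 Primary neural cells were taken from rat hippocampal and cerebral cortical tissue and grown 4 days in serum-containing medium. They were then switched to serum-free medium for 3 days, with 100 ng/mL IGF-1 plus test agent, to induce starvation death. Neurons were counted by cell-ELISA for βIII-tubulin immunoreactivity. EC50 was reported with its 95% confidence interval.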

[2] = Ratio of drug level in brain to plasma of Sprague-Dawley rat at 0.1 mg/kg, iv by cassette dosing measured at 1 hr by LC/MS/MS analysis; type: ADME, organism-based
[3] = molecular target: CYP2C9 (Homo sapiens, UniProt P11712); assay: Inhibition of CYP2C9 in human liver microsomes at 10 uM incubated for 30 mins by HPLC analysis; type: ADME
[4] = Metabolic clearance in human liver microsomes at 1 umol/L by LC/MS/MS analysis; type: ADME; details: read-out: CLH
[5] = Neuroprotective activity against serum starvation-induced cell death in Sprague-Dawley rat primary neural cells assessed as neuronal survival rate at 1 umol/L incubated for 3 days by beta3-tubulin-detecting cell-ELISA relative to control; type: functional, Primary neuron
How it was run: (§3)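 Primary neural cells from rat hippocampal and cerebral cortical tissue were grown 4 days in serum-containing medium, then 3 days serum-free to induce death, with or without IGF-1. The line's compound concentration was present during the serum-free phase. Neuron number was estimated by cell-ELISA for βIII-tubulin immunoreactivity. Data are mean ± SEM of four wells.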

[6] = Neuroprotective activity against serum starvation-induced cell death in Sprague-Dawley rat primary neural cells assessed as neuronal survival rate at 1 umol/L incubated for 3 days in presence of 3 to 100 ng/ml human recombinant IGF-1 by beta3-tubulin-detecting cell-ELISA; type: functional, Primary neuron; how it was run: as §3
[7] = system: Primary neuron; assay: as §1; type: functional, cell-based; how it was run: as §2
[8] = Neuroprotective activity against serum starvation-induced cell death in Sprague-Dawley rat primary neural cells assessed as neuronal survival rate at 0.33 uM incubated for 3 days in presence of 100 ng/ml human recombinant IGF-1 by beta3-tubulin-detecting cell-ELISA relative to control; type: functional, Primary neuron; how it was run: as §3
[9] = system: HepG2; assay: Cytotoxicity against human HepG2 cells assessed as decrease in cellular ATP content at 100 uM after 1 day; type: cell-based; parameters: scale not given: the % may be the effect or the level left; details: hepg2, 24 h
[10] = Neuroprotective activity against serum starvation-induced cell death in Sprague-Dawley rat primary neural cells assessed as neuronal survival rate at 10 uM incubated for 3 days in presence of 100 ng/ml human recombinant IGF-1 by beta3-tubulin-detecting cell-ELISA relative to control; type: functional, Primary neuron; how it was run: as §3
[11] = Oral bioavailability in Sprague-Dawley rat at 1 mg/kg by LC/MS/MS analysis; type: ADME, organism-based; details: in vivo

Sequence of CYP2C9 (P11712 whole entry): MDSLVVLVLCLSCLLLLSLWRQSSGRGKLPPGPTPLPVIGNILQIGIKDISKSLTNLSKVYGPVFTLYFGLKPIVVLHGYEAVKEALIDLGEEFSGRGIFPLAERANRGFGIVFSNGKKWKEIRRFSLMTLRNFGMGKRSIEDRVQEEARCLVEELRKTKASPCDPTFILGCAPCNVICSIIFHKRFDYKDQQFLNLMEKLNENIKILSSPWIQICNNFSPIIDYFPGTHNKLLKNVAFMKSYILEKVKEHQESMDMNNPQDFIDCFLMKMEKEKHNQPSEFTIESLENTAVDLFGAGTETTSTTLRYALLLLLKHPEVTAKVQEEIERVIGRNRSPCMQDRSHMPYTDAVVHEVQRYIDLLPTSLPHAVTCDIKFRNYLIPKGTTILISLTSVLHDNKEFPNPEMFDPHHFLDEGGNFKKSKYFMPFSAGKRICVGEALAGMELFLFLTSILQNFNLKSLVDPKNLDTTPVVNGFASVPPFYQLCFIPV

Row | SMILES | EC50 [1] [nM] | other results
1 | COc1ccc(CN2CCN(c3c(C)c(C)c4c(c3C)CC(C)(C)O4)CC2)cc1 | 680 | –
2 | COc1ccc(N2CCN(c3c(C)c(C)c4c(c3C)CC(C)(C)O4)CC2)cc1 | 150 | Kp at 1 h [2]: 2.9; inhibition at 0.5 h, 10 µM [3]: -0.9%; microsomal CLint at 1 µM [4]: 2 µL/min/mg; fold change (FC) [5]: 3; fold change (FC) [6]: 6; Activity [7]: Dose-dependent effect; fold change (FC) [8]: 3; Activity [9]: 93.3%
3 | Cc1c(C)c(N2CCNCC2)c(C)c2c1OC(C)(C)C2 | – | Survival [10]: 20%
4 | COc1ccc(N2CCN(c3c(C)c(C)c4c(c3C)CC(C)(C)O4)CC2)c(OC)c1 | 390 | –
5 | COc1ccc(N2CCN(c3c(C)c(C)c4c(c3C)C(=O)C(C)(C)CO4)CC2)cc1 | 510 | inhibition at 0.5 h, 10 µM [3]: 42.1%
6 | COc1ccc(N2CCN(c3c(C)c(C)c4c(c3C)C(=O)C(C)(C)O4)CC2)cc1 | 120 | bioavailability [11]: 42.3%; Kp at 1 h [2]: 3.4; inhibition at 0.5 h, 10 µM [3]: 83.4%
7 | COc1ccc(N2CCCN(c3c(C)c(C)c4c(c3C)CC(C)(C)O4)CC2)cc1 | 76 | microsomal CLint at 1 µM [4]: 87 µL/min/mg
8 | COc1ccc(N2CCN(c3c(C)c(C)c4c(c3C)C[C@](C)(CO)O4)CC2)cc1 | 630 | –
9 | Cc1c(C)c(N2CCN(c3ccc(C#N)cc3)CC2)c(C)c2c1OC(C)(C)C2 | > 1000 | –
10 | COc1ccc(C2CN(c3c(C)c(C)c4c(c3C)CC(C)(C)O4)CCO2)cc1 (racemic) | 370 | –
11 | COc1ccc(N2CCN(c3c(C)c(C)c4c(c3C)C[C@@](C)(CO)O4)CC2)cc1 | 700 | –
12 | CC(=O)c1ccc(N2CCN(c3c(C)c(C)c4c(c3C)CC(C)(C)O4)CC2)cc1 | 150 | Activity [9]: 68%
13 | Cc1c(C)c(N2CCN(c3ccc(Cl)cc3)CC2)c(C)c2c1OC(C)(C)C2 | 660 | –
14 | COc1ccc(C2CN(c3c(C)c(C)c4c(c3C)CC(C)(C)O4)CCN2C)cc1 (racemic) | 550 | –
15 | COc1ccc(N2CCN(c3c(C)c(C)c4c(c3C)C[C@@H](C)O4)CC2)cc1 | 440 | –
16 | Cc1c(C)c(N2CCN(c3ccccc3)CC2)c(C)c2c1OC(C)(C)C2 | 380 | –
17 | Cc1ccc(N2CCN(c3c(C)c(C)c4c(c3C)CC(C)(C)O4)CC2)cc1 | 130 | microsomal CLint at 1 µM [4]: 30 µL/min/mg
18 | Cc1c(C)c(N2CCN(c3ccc(F)cc3)CC2)c(C)c2c1OC(C)(C)C2 | 300 | –
19 | COc1ccc(N2CCN(c3c(C)c(C)c4c(c3C)CCO4)CC2)cc1 | 230 | –
20 | COc1ccc(N2CCN(c3c(C)c(C)c4c(c3C)CC(C)(C)O4)CC2)cc1OC | 270 | –
21 | COc1ccc(N2CCN(c3c(C)c(C)c4c(c3C)C[C@H](C)O4)CC2)cc1 | 460 | –
22 | COc1ccc(N2CCN(c3c(C)c(C)c4c(c3C)CC(C)(C)O4)CC2)cn1 | 620 | –
